Measured values from article PMC9292875 (British Journal of Clinical Pharmacology, 2021).
Several values for one entry are separate records, joined by “and”; a condition that tells them apart may be missing. Identical values can stand only once.

Key:
patients = details: available clinical data; cited from earlier work
[1] = test system: patients with advanced solid malignancies; test: Exploratory graphical analysis of model assumptions; assay type: in vivo, human
Procedure, shortened: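 Before modelling, first-dose paired data were plotted to check four assumptions: no drug effect on heart rate; a suitable HR correction (RR versus uncorrected QT, QTcF and QTcB); no hysteresis (mean ΔQTcF against concentration, joined in time order per dose); and linearity (loess smooth, linear regression, binned means). Sampling was at baseline, 1, 2, 6 and 24 h (escalation/expansion) or at baseline, 2 and 4–6 h (mutation cohorts).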

[2] = Plasma pharmacokinetics of capivasertib; assay type: in vivo, human
[3] = test system: patients with advanced solid malignancies; assay type: in vivo, human; details: linear mixed-effects model parameter estimate
Procedure, shortened: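 The model was a prespecified linear mixed-effects structure for placebo-free oncology trials. It regressed baseline-adjusted QTcF on plasma concentration, with random intercept and slope, plus a fixed effect for baseline QTcF centred on the overall baseline mean. Fitting used restricted maximum likelihood, assuming normal random effects and residuals. Only first-dose data were used (503 time-matched points, 180 patients). Fit was checked with goodness-of-fit plots.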

[4] = test system: patients with advanced solid malignancies; test: Categorical evaluation of QTc, PR and QRS intervals; assay type: in vivo, human; details: of 180 patients
Procedure, shortened: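 Patients received single twice-daily-regimen doses of 80–800 mg, either continuous or intermittent. A 12-lead digital ECG was recorded after at least 10 min semi-supine rest. Triplicate tracings were taken about 5 min apart at each time point and averaged, then read centrally. Thresholds were QTc ≥450, ≥480 and ≥500 ms; ΔQTc ≥30 and ≥60 ms; PR ≥200 ms; and QRS ≥110 ms.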

## NC1(C(=O)N[C@@H](CCO)c2ccc(Cl)cc2)CCN(c2ncnc3[nH]ccc23)CC1 [capivasertib, 4‐amino‐N‐[(1S)‐1‐(4‐chlorophenyl)‐3‐hydroxypropyl]‐1‐(7H‐pyrrolo[2,3‐d]pyrimidin‐4‐yl)piperidine‐4‐carboxamide]
patients
  Reports of serious cardiac events or ECG changes: no reports of sudden death, torsades de pointes, seizures or electrocardiogram (ECG) changes that were considered serious
[1]; after administration of first dose
  Time to maximum ΔQTcF: ≤ 2 h
[1]; after first dose, small decrease at 1 hour, not dose-dependent
  ΔHR (change in heart rate): ≤ 10 beats per minute
[1]; in vivo
  Time delay between concentration and ΔQTcF (hysteresis plots): No evidence of a time‐delay
[2]; 4 days on/3 days off intermittent schedule
  Drug accumulation: less than twofold
[2]; after first dose
  Time at which Cmax was reached after dosing: approximately 2 hours
[3]
  ɛ Residual variability: 6.452 ms
  η0 Random effect for intercept: 5.350 ms
  θ0 Intercept: -0.269 ms
  θ1 Slope of capivasertib concentration vs ΔQTcF: 0.003 ms/(ng/mL) and 0.00337 ms/(ng/mL)
  θ2 Impact of baseline QTcF on ΔQTcF: −0.119
[4]; doses from 80 mg to 800 mg
  Patients with QRS ≥ 110 ms: 5.0%
[4]; single doses 80-800 mg
  Patients with QTcF ≥ 480 ms: No patients
  Patients with ΔQTcF ≥ 60 ms: No patients
